Experimental data reported in PubChem BioAssay.
Active and inactive are the calls of the source.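 How the source made its calls, unless noted: active means viability loss from added drug above about 55%, and viability with drug at most 40%, in both replicates (limit read from the data, passing the limit was not always enough); inconclusive means both conditions met in only one replicate; inactive means neither replicate meets both conditions.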

Experiments:
[1] = SK-BR-3 cell growth inhibitors, pilot screen, 24 h, human (AID 572;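 active means viability at or below 10% of carrier control in both of two separate runs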;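 further: compound exposure lasted between 18 and 24 h rather than exactly 24 h; 100% = carrier-treated control wells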); conditions: SK-BR-3 viability, CellTiter-Glo luminescence, at 10 µM, stronger effect = lower value
[2] = HUVEC growth inhibition – cell-based, human, primary screen (AID 575;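 active means viability at or below 30% in both replicate assays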;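 further: 100% = median of untreated cell wells with 0.1% DMSO on each plate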); conditions: HUVEC proliferation, CellTiter-Glo luminescence, 72 h; at 10 µM; stronger effect = lower value
Outline: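 Test system: primary human umbilical vein endothelial cells. Quantity: 1250 cells/well. Compound: single 10 µM dose, 0.1% DMSO, from 5x medium stock. Timing: 72 h treatment at 37 °C. Detection: ATP-based CellTiter-Glo luminescent read. Benchmarks: vehicle and MePR control wells. Format: 384-well plates coated with collagen.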

[3] = growth inhibitors of H69AR lung tumor, primary screen, human, duplicate replicates (AID 580;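 active means viability at or under a set limit in both replicates, limit being median viability minus 3 SD, cut at about 48% in these data, passing the limit was not always enough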;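 further: 100% = mean luminescence of untreated wells and 0% = no signal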); conditions: H69AR lung tumor cells viability, ATP luminescence, 72 h; at 10 µM; stronger effect = lower value
[4] = reversal of MRP1-mediated doxorubicin resistance, pilot screen, H69AR cells, doxorubicin co-treatment (AID 601); conditions: CellTiter-Glo, 72 h, at 10 µM; for differential viability (reversal): stronger effect = higher value
[5] = 384-well plate pilot, post-Golgi transport modulator project, inhibition of yeast transport mutant growth (AID 636; in the data active means inhibition above about 31%); conditions: absorbance 615 nm, about 18 h, stronger effect = higher value
[6] = growth suppression of yeast trafficking mutant, preliminary HTS, modulators of trafficking downstream of Golgi apparatus project, 1536-format plate, OD 615 nm (AID 637; in the data active means inhibition above about 30%); conditions: yeast transport mutant growth, absorbance 615 nm, 18 h; stronger effect = higher value
[7] = H69AR cells + 2 uM doxorubicin, measured here: viability with 2 uM doxorubicin, stronger effect = lower value
[8] = H69AR cells, compound alone cytotoxicity

Row | Structure (SMILES) | viability [1] | viability [2] | viability [3] | differential viability (reversal) ([4]; H69AR cells + 2 uM doxorubicin) | viability [4, 7] [%] | viability [4, 8] [%] | inhibition [5] | inhibition [6]
1 | CCc1cccc(NC(=O)CN(C)S(=O)(=O)c2cccc3nsnc23)c1 | 92% (inactive) | 90.3% (inactive) | 91.8% (inactive) | 7.68% (inactive) | 84.1 | 91.8 | -5.68% (inactive) | -2.55% (inactive)
2 | CCOC(=O)C1CCCN(C(=O)c2cc3c(-c4cccc(OC)c4)nn(C)c3s2)C1 (stereo unspecified) | 115% (inactive) | 56.1% (inactive) | 13.2% (active) | -69% (inactive) | 82.2 | 13.2 | -8.13% (inactive) | 1.64% (inactive)
3 | O=C(CSc1nnc(-c2ccco2)n1-c1ccccc1)N1CCN(C(=O)c2ccco2)CC1 | 137% (inactive) | 80.3% (inactive) | 84.4% (inactive) | -1.54% (inactive) | 85.9 | 84.4 | -1.17% (inactive) | -0.82% (inactive)
4 | C=CCN=C1SCC(=O)N1S(=O)(=O)c1ccc(C)cc1 | 88% (inactive) | 89.1% (inactive) | 113% (inactive) | 13.6% (inactive) | 99.4 | 113 | -4.73% (inactive) | 1.64% (inactive)
5 | C/C(Nc1cccc(F)c1)=C(/C#N)C(N)=O | 107% (inactive) | 122% (inactive) | 99.2% (inactive) | 5.34% (inactive) | 93.9 | 99.2 | -4.32% (inactive) | -5.64% (inactive)
6 | COc1ccc(C(=O)NCCc2nnc(SCc3nc4ccccc4c(=O)[nH]3)n2C)cc1 | 101% (inactive) | 67.3% (inactive) | 83.4% (inactive) | 9.63% (inactive) | 73.8 | 83.4 | -5.89% (inactive) | 2.42% (inactive)
7 | CC(=O)c1n[nH]nc1NC(=O)c1ccccc1 | 120% (inactive) | 97.6% (inactive) | 89.9% (inactive) | -6.65% (inactive) | 96.6 | 89.9 | -1.69% (inactive) | 0.16% (inactive)
8 | Cc1nn(C)c(C)c1NC(=O)CSc1nc(Cc2ccccc2)nc2c1cnn2-c1ccccc1 | 116% (inactive) | 88% (inactive) | 78.8% (inactive) | 0.07% (inactive) | 78.7 | 78.8 | -2.05% (inactive) | 5.48% (inactive)
9 | CC(=O)Nc1cc(NC(C)=O)cc(C(=O)OCC(=O)N2CC(C)OC(C)C2)c1 (stereo unspecified) | 94% (inactive) | 99.9% (inactive) | 102% (inactive) | 8.29% (inactive) | 94.1 | 102 | -6.62% (inactive) | -3.64% (inactive)
10 | Cc1oc(-c2ccc(Cl)cc2)cc1-c1nn2c(-c3ccoc3C)nnc2s1 | 86% (inactive) | 75.3% (inactive) | 83.7% (inactive) | -12% (inactive) | 95.7 | 83.7 | 18.9% (inactive) | 3.06% (inactive)
11 | Cc1nn(-c2nc3ccccc3[nH]2)c(N)c1-c1ccccc1 | 97% (inactive) | 62.5% (inactive) | 41.3% (active) | -27.6% (inactive) | 68.9 | 41.3 | 11.6% (inactive) | 2.7% (inactive)
12 | CCC(=O)Oc1ccc(C/C(=N\O)c2ccc(O)cc2O)o1 | 85% (inactive) | 90.6% (inactive) | 52.5% (inactive) | -33% (inactive) | 85.5 | 52.5 | 3.01% (inactive) | 13.8% (inactive)
13 | CCCC1CCC(C(=O)Nn2cnc3ccccc3c2=O)CC1 (stereo unspecified) | 101% (inactive) | 108% (inactive) | 91.7% (inactive) | 9.62% (inactive) | 82 | 91.7 | 1.17% (inactive) | 7.05% (inactive)
14 | CN(Cc1ccc(-n2cccn2)cc1)C(=O)c1cnn2c1NC(c1ccco1)CC2C(F)(F)F (stereo unspecified) | 74% (inactive) | 82.3% (inactive) | 78.4% (inactive) | -7.45% (inactive) | 85.8 | 78.4 | 2.88% (inactive) | -0.36% (inactive)
15 | Cc1ccc(OCC2Cn3c(nc4c3c(=O)n(C)c(=O)n4C)O2)cc1 (stereo unspecified) | 91% (inactive) | 96% (inactive) | 93% (inactive) | -3% (inactive) | 96 | 93 | -8.36% (inactive) | 2.91% (inactive)
16 | COc1ccc2c(c1)c(CC(=O)OCC(=O)O)c(C)n2C(=O)c1ccc(Cl)cc1 | 133% (inactive) | 66.8% (inactive) | 96.2% (inactive) | 5.33% (inactive) | 90.9 | 96.2 | -5.06% (inactive) | -0.67% (inactive)
17 | O=S(=O)(Nc1nc2ccccc2nc1NCc1ccco1)c1cccs1 | 91% (inactive) | 100% (inactive) | 29% (active) | -23% (inactive) | 51.9 | 29 | -5.68% (inactive) | 0.73% (inactive)
18 | Cc1cc(NC(=O)c2ccccc2)ncc1NC(=O)c1ccco1 | 94% (inactive) | 96.2% (inactive) | 109% (inactive) | 9.27% (inactive) | 99.9 | 109 | -4.42% (inactive) | 0.32% (inactive)
19 | CCOC(=O)c1cccc(NC(=O)CSc2nnc(-c3cccnc3)n2C)c1 | 99% (inactive) | 107% (inactive) | 98.3% (inactive) | 5.64% (inactive) | 92.7 | 98.3 | -3.38% (inactive) | -0.73% (inactive)

Row | Structure (SMILES) | viability [1] | viability [2] | viability [3] | differential viability (reversal) ([4]; H69AR cells + 2 uM doxorubicin) | viability [4, 7] [%] | viability [4, 8] [%] | inhibition [5] | inhibition [6]
20 | COc1ccc(/C=N/n2c(SC)nnc2-c2ccccc2)cc1C | 116% (inactive) | 75.5% (inactive) | 20.7% (active) | -58.1% (inactive) | 78.8 | 20.7 | 0.93% (inactive) | 9.27% (inactive)
21 | CN(C)c1nc(Oc2ccc(N)cc2)nc(N(C)C)n1 | 97% (inactive) | 86.2% (inactive) | 90.1% (inactive) | -6.47% (inactive) | 96.6 | 90.1 | -7.73% (inactive) | -2% (inactive)
22 | O=C(CSc1nc2ccccc2[nH]1)N1CCCCC1 | 106% (inactive) | 102% (inactive) | 92.9% (inactive) | 8.96% (inactive) | 83.9 | 92.9 | -6.44% (inactive) | 5.09% (inactive)
23 | Cn1c(C(=O)OC(C(=O)NC2CCCC2)c2cccnc2)cc2sccc21 (stereo unspecified) | 74% (inactive) | 110% (inactive) | 89.1% (inactive) | -3.48% (inactive) | 92.6 | 89.1 | -4.38% (inactive) | 2.91% (inactive)
24 | COC(=O)CNc1nc(C2CC2)nc2c1nnn2Cc1ccccc1Cl | 89% (inactive) | 84.9% (inactive) | 94.7% (inactive) | -2.29% (inactive) | 97 | 94.7 | -9.04% (inactive) | 1.13% (inactive)
25 | O=C(Nc1cccnc1)Nc1ccc(F)c(Cl)c1 | 82% (inactive) | 86.6% (inactive) | 105% (inactive) | 4.77% (inactive) | 100 | 105 | -2.19% (inactive) | 12% (inactive)
26 | COc1ccc(OC)c(NC(=O)CSc2nnc(-c3ccco3)n2-c2ccccc2)c1 | 59% (inactive) | 83% (inactive) | 90.4% (inactive) | 5.04% (inactive) | 85.4 | 90.4 | -6.3% (inactive) | 3.45% (inactive)
27 | CCOc1ccc(-c2cn(S(=O)(=O)c3cccc4nsnc34)nc2N)cc1 | 117% (inactive) | 94.8% (inactive) | 84.8% (inactive) | 3.21% (inactive) | 81.6 | 84.8 | 34.9% (active) | 31% (active)
28 | CCOC(=O)N1CCN(C(=O)CN(Cc2ccccc2)S(=O)(=O)c2ccc(OC)c(C)c2)CC1 | 106% (inactive) | 102% (inactive) | 94.7% (inactive) | -7.75% (inactive) | 102 | 94.7 | -0.13% (inactive) | -3.45% (inactive)
29 | O=C(NC1=NCCS1)c1ccc2c(c1)C(=O)N(Cc1ccco1)C2=O | 85% (inactive) | 94% (inactive) | 93.6% (inactive) | 1.83% (inactive) | 91.8 | 93.6 | -7.26% (inactive) | 4.73% (inactive)
30 | CCC[C@@H]1C[C@@H](C(=O)N[C@H]([C@@H](C)O)[C@H]2O[C@H](SC)[C@H](O)[C@@H](O)C2O)N(C)C1 (stereo partly specified) | 128% (inactive) | 94.7% (inactive) | 89.7% (inactive) | 9.67% (inactive) | 80 | 89.7 | 0.52% (inactive) | 15.7% (inactive)
31 | CCOc1ccc(NC(=O)COC(=O)Cn2cnnn2)cc1OCC | 86% (inactive) | 106% (inactive) | 107% (inactive) | -0.92% (inactive) | 108 | 107 | 1.23% (inactive) | -0.36% (inactive)
32 | Cc1occc1-c1nnc(SCC(=O)N2CCOCC2)n1Cc1ccco1 | 106% (inactive) | 114% (inactive) | 101% (inactive) | -2.24% (inactive) | 103 | 101 | -2.93% (inactive) | 5.09% (inactive)
33 | O=C(Nc1ccccc1C(=O)NCCCn1ccnc1)c1ccccc1 | 81% (inactive) | 94.4% (inactive) | 96.8% (inactive) | 9.21% (inactive) | 87.6 | 96.8 | -6.62% (inactive) | -8% (inactive)
34 | O=C(CN1CCN(c2ccc(F)cc2)CC1)OCc1ccccc1 | 95% (inactive) | 105% (inactive) | 92.6% (inactive) | 7.9% (inactive) | 84.7 | 92.6 | -4.4% (inactive) | 3.64% (inactive)
35 | Clc1ccc(Cl)c(-c2nn3c(Cn4cnc5ccccc54)nnc3s2)c1 | 78% (inactive) | 98.5% (inactive) | 102% (inactive) | 6.11% (inactive) | 96 | 102 | -6.3% (inactive) | -0.18% (inactive)
36 | O=C(Cn1cnc2c(cnn2-c2ccccc2)c1=O)NCCc1ccccc1 | 102% (inactive) | 91.6% (inactive) | 91.8% (inactive) | 0.99% (inactive) | 90.8 | 91.8 | -4.68% (inactive) | -5.74% (inactive)
37 | O=C(COC(=O)c1cnccn1)Nc1ccc2c(c1)OCO2 | 130% (inactive) | 82% (inactive) | 91.6% (inactive) | 2.88% (inactive) | 88.7 | 91.6 | 0.65% (inactive) | 2.46% (inactive)
